The values that follow come from ChEMBL document CHEMBL4229489, “Synthesis and evaluation of camphor and cytisine-based cyanopyrrolidines as DPP-IV inhibitors for the treatment of type 2 diabetes mellitus” (Bioorg Med Chem, 2018).

In one experiment the test system is Mus musculus. In words: Hypoglycemic activity in albino CD-1 mouse assessed as reduction in blood glucose level at 10 mg/kg, po pretreated for 0.5 hrs followed by glucose challenge and measured after 30 to 90 mins by OGTT. The experiment is classed as functional, organism-based. The gist of the method:
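Male CD-1 albino mice, 25–35 g, randomized by weight into groups of 5, fasted 12 h. Compounds mixed with a few drops of Tween 80 or DMSO, dissolved in distilled water, given orally at 10 mg/kg 0.5 h before an oral glucose load (2.5 g/kg). Controls got vehicle only. Blood glucose read by glucometer at 0, 30, 60, 90 min. Mean ± SD, n = 5.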

In the next experiment the target is Dipeptidyl peptidase 4 (Homo sapiens, UniProt P27487). As to the kind of experiment: Inhibition of recombinant human DPP4 using H-Gly-Pro-AMC as substrate measured after 10 mins.

Calls of active or inactive are those of the source. No cut-off for these calls is given here.

Dipeptidyl peptidase 4, sequence (P27487 whole entry): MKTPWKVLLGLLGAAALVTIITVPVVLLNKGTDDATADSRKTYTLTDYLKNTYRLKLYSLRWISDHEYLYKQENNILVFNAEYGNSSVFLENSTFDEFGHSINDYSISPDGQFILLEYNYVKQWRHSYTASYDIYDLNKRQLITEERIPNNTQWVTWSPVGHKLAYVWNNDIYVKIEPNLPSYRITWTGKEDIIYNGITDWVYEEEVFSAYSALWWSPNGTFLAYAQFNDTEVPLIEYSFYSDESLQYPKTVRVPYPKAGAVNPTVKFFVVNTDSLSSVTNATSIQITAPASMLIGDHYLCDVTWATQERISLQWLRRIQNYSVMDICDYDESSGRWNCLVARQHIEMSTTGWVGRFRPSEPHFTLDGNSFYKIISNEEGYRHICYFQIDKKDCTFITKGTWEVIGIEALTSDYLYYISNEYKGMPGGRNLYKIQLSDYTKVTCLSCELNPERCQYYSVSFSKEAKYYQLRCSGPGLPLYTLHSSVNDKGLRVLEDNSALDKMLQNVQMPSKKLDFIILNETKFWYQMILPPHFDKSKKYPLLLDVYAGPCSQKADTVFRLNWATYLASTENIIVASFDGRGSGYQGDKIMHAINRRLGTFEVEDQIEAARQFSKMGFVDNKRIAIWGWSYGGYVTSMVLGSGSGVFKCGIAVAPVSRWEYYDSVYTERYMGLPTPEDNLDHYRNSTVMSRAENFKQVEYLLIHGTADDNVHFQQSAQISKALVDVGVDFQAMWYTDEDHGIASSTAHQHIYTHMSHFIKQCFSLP

On to `N#C[C@@H]1CCCN1C(=O)CN1C[C@H]2C[C@H](C1)c1c(Cl)ccc(=O)n1C2`, for which the outcome with Mus musculus was inactive. Besides, the IC50 result on Dipeptidyl peptidase 4 was “Not Active”. Taken in the same sequence, the figures for `N#C[C@@H]1CCCN1C(=O)CN1C[C@H]2C[C@H](C1)c1ccc([N+](=O)[O-])c(=O)n1C2` were “inactive” and “Not Active”.

As for `CC1(C)[C@@H]2CC[C@@]1(C)[C@H](NCC(=O)N1CCC[C@H]1C#N)C2`, the outcome in the experiment with Mus musculus was Active.

`CC1(C)[C@H]2CC[C@]1(C)[C@@H](O)[C@H]2NCC(=O)N1CCC[C@H]1C#N` (stereo in doubt): the result with Mus musculus was Active. Consider `N#C[C@@H]1CCCN1C(=O)CN1C[C@H]2C[C@H](C1)c1cccc(=O)n1C2`, for which the outcome in the experiment with Mus musculus was inactive. Moreover, on Dipeptidyl peptidase 4, the IC50 entry is recorded as “Not Active”. On to `N#C[C@@H]1CCCN1C(=O)CN1C[C@H]2C[C@H](C1)c1c(Br)cc(Br)c(=O)n1C2`, for which the outcome with Mus musculus was inactive. Besides, the IC50 result at Dipeptidyl peptidase 4 was “Not Active”. Turning to `N#C[C@@H]1CCCN1C(=O)CNC12CC3CC(CC(O)(C3)C1)C2`, the outcome with Mus musculus was Active.

`CC12CCC([C@H](NCC(=O)N3CCC[C@H]3C#N)C1=O)C2(C)C` (single isomer, unassigned): the result in the experiment on Mus musculus was Active.

As for `CC1(C)[C@H]2CC[C@]1(C)[C@@H](NCC(=O)N1CCC[C@H]1C#N)C2`, the result with Mus musculus was Active. On to `N#C[C@@H]1CCCN1C(=O)CN1C[C@H]2C[C@H](C1)c1c(Cl)cc(Cl)c(=O)n1C2`, for which, in the experiment with Mus musculus, the outcome was inactive. On Dipeptidyl peptidase 4, the IC50 result is reported as “Not Active”.
